Source: PubChem BioAssay
M4 ag: CHRM4 agonism in calcium assay; P08173; activation, % at 3 µM; CHO-K1 hM4/Gqi5, Fluo-8 calcium fluorescence; vehicle 0%, full acetylcholine response 100%; 360,000 compounds, 0.14% hits;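 active means activation above the run mean over all test wells plus 3 SD, cut at about 32% in these data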;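 further: peak over basal fluorescence ratio per well then scaled between controls; 0% = DMSO wells and 100% = acetylcholine at EC100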
CHRM5 agonist: agonists of human muscarinic M5 receptor (CHRM5) | AID 624037 | activation, % at 3 µM | CHO-K1 hM5 cells, Fluo-8 calcium fluorescence; 0% DMSO wells, 100% maximal acetylcholine response | 360,000 compounds, 0.19% hits | P08912;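 active means activation above the run's mean over test compounds plus 3 SD, cut at about 23% in these data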;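 further: signal is peak over basal fluorescence ratio across the kinetic read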
Target sequence (P08912 whole entry, looked up): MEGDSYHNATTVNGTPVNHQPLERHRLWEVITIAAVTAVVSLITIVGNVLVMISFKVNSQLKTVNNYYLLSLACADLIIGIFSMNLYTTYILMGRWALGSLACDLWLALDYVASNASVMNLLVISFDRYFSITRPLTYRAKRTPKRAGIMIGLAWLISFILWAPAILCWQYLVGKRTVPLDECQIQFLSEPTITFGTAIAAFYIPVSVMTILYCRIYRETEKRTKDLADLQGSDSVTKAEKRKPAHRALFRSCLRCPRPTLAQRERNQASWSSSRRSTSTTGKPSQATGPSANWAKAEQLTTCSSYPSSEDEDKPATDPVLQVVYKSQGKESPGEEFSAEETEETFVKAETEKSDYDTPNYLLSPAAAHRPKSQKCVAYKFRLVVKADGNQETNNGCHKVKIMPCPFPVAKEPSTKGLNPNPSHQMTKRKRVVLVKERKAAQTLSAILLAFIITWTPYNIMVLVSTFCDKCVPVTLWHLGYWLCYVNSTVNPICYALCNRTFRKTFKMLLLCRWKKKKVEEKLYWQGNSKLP
M4 PAM: positive allosteric modulators of human muscarinic M4 receptor | 360,000 compounds, 0.4% hits | CHO-K1 hM4/Gqi5, Fluo-8 calcium fluorescence, ACh EC20; 0% = ACh EC20, 100% = maximal ACh | activation, % at 3 µM | P08173 | AID 624126;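 active means activation above its plate's cutoff, the mean activation of sample wells plus 3 SD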
M5 antag: blocks acetylcholine activation of human M5 receptor. P08912. CHO-hM5 cells, Fluo-8 calcium fluorescence, ACh EC80. inhibition, % at 3 µM. 360,000 compounds, 0.59% hits. AID 624040;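 active means inhibition above a per-plate cutoff, the mean of that plate's test compounds plus 3 SD, cut at about 27% in these data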;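 further: 0% = acetylcholine EC80 with DMSO and 100% = DMSO without agonist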
CHRM4 antagonist: CHRM4 antagonism in calcium assay | inhibition, % at 3 µM | 360,000 compounds, 0.73% hits | CHO-hM4 cells, ACh EC80, Fluo-8 calcium fluorescence;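 active means inhibition above its plate's cutoff, the mean inhibition of sample wells plus 3 SD, cut at about 27% in these data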;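 further: 0% = acetylcholine EC80 with DMSO and 100% = DMSO without agonist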
M5 PAM: CHRM5 positive allosteric modulation | 360,000 compounds, 0.3% hits | CHO-K1 hM5, Fluo-8 calcium, ACh EC20 PAM; 0% = ACh EC20, 100% = ACh EC100 | activation, % at 3 µM | AID 624038 | P08912;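 active means activation above the run cutoff, the mean activation of all test compounds plus 3 SD, cut at about 18% in these data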
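Assay system: CHO-K1 hM5 cells / Incubation: Fluo-8 loading 80 min at 37 °C plus 30 min room temperature / Technique: Fluo-8 calcium dye fluorescence, kinetic read / Repeats: single replicate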
Active calls of the source: *. Most compounds without a hit are left out; they make up all but 1.9% or so of the library.

SMILES	M4 ag	CHRM5 agonist	M4 PAM	M5 antag	CHRM4 antagonist	M5 PAM
COc1ccc(CCNc2ncnc3sc(C)cc23)cc1OC	20.7	2.5	-11.4	37.1*	26.9*	-28.0
CC(C)(C)N(Cc1ccccc1)C(=O)c1ccc(Cl)cc1[N+](=O)[O-]	2.3	-9.2	-18.0	11.4	26.8*	-19.2
COC(=O)c1ccc(OCC2c3cc(OC)c(OC)cc3CCN2C(C)=O)cc1 (stereo unspecified)	16.8	-0.1	-18.1	16.0	12.7	-12.5
CC(=O)Nc1cccc(NC(=O)CSc2ncc(-c3ccc(Cl)cc3)n2Cc2ccco2)c1	17.6	6.3	-15.2	22.6	28.7*	-25.1
CC(C)CN(C(=O)COC(=O)CCCc1c[nH]c2ccccc12)c1c(N)n(Cc2ccccc2)c(=O)[nH]c1=O	0.6	-2.0	-2.2	28.9*	6.5	-6.1
CNCCC=C1c2ccccc2C=Cc2ccccc21	4.4	1.2	-18.1	98.6*	89.7*	-18.4
Cc1ccccc1C(=O)NNC(=S)NC(=O)c1cccs1	39.1*	15.3	-13.1	14.7	8.9	-10.9
CCCCCCc1nc2ccccc2c(=O)n1N	10.8	-0.9	-11.4	10.0	7.8	-12.5
COc1ccc(C(=O)NC(=S)NNC(=O)c2ccccc2O)cc1	1.6	-3.9	4.0	0.8	-10.6	5.0
O=S(=O)(c1ccccc1F)N1CCN(CCc2ccccc2)CC1	-2.0	-2.5	-18.0	-4.4	101.0*	-3.6
Cc1cc(C)n(C(=O)c2c([N+](=O)[O-])c(C)nn2C)n1	-0.6	-0.5	-8.4	11.8	8.8	-3.0
CC(=O)N(C)c1ccc(NC(=O)Nc2ccc(C)c(C)c2)cc1	19.4	4.1	-11.3	29.4*	31.4*	-18.7
COc1ccc2c(c1OC)C(=O)N1C2SC[C@H]1C(=O)NC1CC1 (stereo partly specified)	-0.4	3.9	-2.0	8.1	0.3	2.1
Cc1ccc(S(=O)(=O)N2CCN(C(=O)Cn3nc(C)c([N+](=O)[O-])c3C)CC2)c(C)c1	4.6	-5.8	2.6	-9.8	-21.2	-3.7
O=C(O)/C=C/c1cn(Cc2ccccc2Cl)nc1-c1ccccc1	2.4	0.2	-3.2	-3.6	-11.9	19.8*
CCN1/C(=C/c2ccc3ccccc3[n+]2CCCS(=O)(=O)[O-])C=Cc2cc(C)ccc21	0.4	-2.2	-1.0	14.4	3.3	-5.9
O=C(NC(=S)N1CCN(c2ccccc2)CC1)c1c(F)cccc1F	1.6	-3.4	0.4	6.0	4.4	-3.8
CCC(CO)Oc1cc(NC(=O)c2ccccc2Cl)c2ncn(C(C)C)c2c1 (stereo unspecified)	7.8	-7.5	2.2	5.3	7.3	3.8
O=C1NC(CCO)C(=O)NC1CCO (stereo unspecified)	-0.3	1.6	4.4	5.9	5.0	-2.5
Cc1cc(C)n(CCCNC(=O)c2ccc3c(c2)NC(=O)CS3)n1	0.7	-12.4	5.8	2.3	-4.3	25.0*
CCSc1nnc(NC(=O)NC(CC)(C(F)(F)F)C(F)(F)F)s1	9.5	3.5	-9.2	30.6*	7.6	-20.9
COCCc1nc2ccc(C(=O)N(C)Cc3cccc(-n4cccn4)c3)cc2o1	6.8	0.4	-4.9	13.4	6.8	-9.0
Nc1[nH]c(C(=O)c2ccccc2)c(-c2ccccc2C(F)(F)F)c1C(=O)NCCc1cccs1	-0.5	1.9	-0.6	0.0	-3.9	3.0
CCC(C)c1ccccc1NC(=O)C(C)OC(=O)CN1C(=O)NC(C)(C)C1=O (stereo unspecified)	0.5	2.8	26.4*	6.2	-14.2	1.4
O=C(NCCOc1ccccc1)c1cc(C(=O)NCCOc2ccccc2)cc([N+](=O)[O-])c1	27.0	9.4	-27.8	27.4*	15.2	-20.8
SMILES	M4 ag	CHRM5 agonist	M4 PAM	M5 antag	CHRM4 antagonist	M5 PAM
CCCCn1c(N)c(N(CCC(C)C)C(=O)COC(=O)c2ccc3ccccc3c2)c(=O)[nH]c1=O	1.3	1.9	22.7*	-10.3	-17.5	6.3
CC(C)CN(C(=O)COC(=O)CCc1c[nH]c2ccccc12)c1c(N)n(Cc2ccccc2)c(=O)[nH]c1=O	1.9	1.0	1.6	7.0	-0.4	0.9
CCN(CC)C(=O)Cn1cc(C(=O)C(=O)N(C)C2CCN(C)CC2)c2ccccc21	0.1	-4.0	17.2*	6.1	-3.6	2.0
O=C(NCc1ccc(F)cc1)c1cc(C2CCCCN2S(=O)(=O)c2ccc(F)cc2F)on1 (stereo unspecified)	8.1	-1.6	-10.6	4.3	6.6	-4.1
COc1cccc(N2CCN(CC(=O)Nc3ccccc3C(=O)NCCc3ccccc3)CC2)c1	17.5	-4.4	-4.3	28.3*	17.6	-21.6
COc1ccc(N2Cc3ccc(OC)c(OC)c3C2=O)cc1	0.0	-2.8	-17.8	16.1	59.8*	-9.3
O=C(NCC(=O)N1CCCC(C(F)(F)F)C1)c1ccc(Br)o1 (stereo unspecified)	0.4	1.5	3.2	10.1	-4.6	7.0
COC(=O)[C@@]1(Sc2ccc(C)cc2)CC(=O)N(c2ccc(Cl)cc2)[C@@H]1c1ccccc1	0.3	-0.8	0.8	-6.3	-2.1	-3.4
COc1ccc(C(C(=O)NC2CCCCC2)N(CC2CCCO2)C(=O)C2COc3ccccc3O2)cc1OC (stereo unspecified)	1.0	-2.9	12.6	-16.1	-12.2	33.4*
COCCCN1C(=O)C(=O)/C(=C(/O)c2ccc(S(=O)(=O)N3CCCCC3)cc2)C1c1cccc(OC)c1 (stereo unspecified)	0.2	-2.8	4.1	1.5	7.8	4.9
O=C(Nc1cccc(C(F)(F)F)c1)C1CCN(S(=O)(=O)c2ccc(N3CCCC3=O)cc2)CC1	17.3	1.9	-7.3	36.9*	22.1	-13.9
CCN(C(=O)c1ccc(Cl)cc1[N+](=O)[O-])c1ccccc1C	0.6	-9.3	-9.9	2.8	4.6	-0.5
COc1ccc(N2C(=O)[C@H]3CCC=C[C@H]3[C@@H]2c2ccccc2Br)cc1	-1.4	-3.6	-14.7	6.0	24.2	-15.3
Cc1c(C(=O)OC(C)C(C)C[N+](C)(C)C)oc2ccccc12 (stereo unspecified)	0.1	-7.3	-22.2	12.0	77.2*	-17.6
O=C(Nc1ccccc1)OCc1cncs1	5.8	-0.9	5.9	-2.3	2.4	18.3*
O=C(COC(=O)C1CC1)Nc1ccc(OC(F)F)cc1	2.1	0.8	3.6	-2.5	28.6*	5.2
CC1Oc2ccccc2N(CC(=O)N2CCCCC2)C1=O (stereo unspecified)	2.3	-3.0	17.2*	3.9	-24.2	-2.2
COc1ccc(-c2nn(-c3ccccc3)cc2C(=O)NC(=S)NNC(=O)c2ccncc2)cc1	33.4*	12.6	-12.4	8.6	8.1	-9.4
CCC1CCCCN1C(=S)NC(=O)c1cccs1 (stereo unspecified)	0.3	-0.9	-0.7	1.3	7.5	6.3
CN1C[C@@H]2C(c3ccccc3)C3(c4ccc(C#N)cc4)CC2(C3)[C@H]1c1ccccc1 (stereo partly specified)	0.4	-4.3	8.4	4.9	-1.0	2.2
N#CC1(NC(=O)CSc2nncn2-c2ccccc2F)CCCC1	2.9	1.6	-2.7	-3.8	5.0	8.5
